For assay [1], the target named is T1, Mitogen-activated protein kinase kinase kinase 7 (Homo sapiens) (UniProt O43318).
T1 sequence (whole entry): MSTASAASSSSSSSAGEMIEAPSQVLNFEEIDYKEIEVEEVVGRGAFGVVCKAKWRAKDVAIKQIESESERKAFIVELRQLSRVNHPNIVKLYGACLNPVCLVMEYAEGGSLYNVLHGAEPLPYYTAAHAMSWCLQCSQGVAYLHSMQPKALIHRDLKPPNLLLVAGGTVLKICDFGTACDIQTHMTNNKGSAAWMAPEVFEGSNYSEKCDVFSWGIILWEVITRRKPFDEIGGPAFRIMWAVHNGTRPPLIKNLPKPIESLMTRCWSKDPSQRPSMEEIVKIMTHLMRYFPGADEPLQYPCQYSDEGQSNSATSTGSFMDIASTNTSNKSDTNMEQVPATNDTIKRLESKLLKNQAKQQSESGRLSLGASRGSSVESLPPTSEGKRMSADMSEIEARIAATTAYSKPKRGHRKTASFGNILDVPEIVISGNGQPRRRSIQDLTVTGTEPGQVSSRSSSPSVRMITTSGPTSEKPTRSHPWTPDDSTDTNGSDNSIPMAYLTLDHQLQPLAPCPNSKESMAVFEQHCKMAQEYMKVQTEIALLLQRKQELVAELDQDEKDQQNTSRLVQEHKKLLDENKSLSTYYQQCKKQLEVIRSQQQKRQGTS
The assay can be described thus: Inhibition of TAK1 (unknown origin) at 500 nM by ADP-Glo kinase assay. In general terms: ADP-Glo first removes unused ATP, then detects ADP through luciferase.

Assay [2] concerns the target T1, Mitogen-activated protein kinase kinase kinase 7 (Homo sapiens). Description: Inhibition of TAK1 (unknown origin) at 100 nM by ADP-Glo kinase assay.
The target is the same in assay [3]. Description: Inhibition of TAK1 (unknown origin) at 20 nM by ADP-Glo kinase assay.
The target of assay [4] is Mitogen-activated protein kinase kinase kinase 7 (Homo sapiens, UniProt O43318). The assay can be described thus: Inhibition of human TAK1 using casein as substrate in presence of [gamma-33P]-ATP by radiometric hotspot kinase assay.
Another assay relates to MPC-11. The assay can be described thus: Cytotoxicity against mouse MPC-11 cells assessed as reduction in cell viability incubated for 72 hrs by CellTiter-Blue assay. Type of assay: functional. The essentials:
(§1)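 H929 (RPMI, 10% heat-inactivated FBS) or MPC-11 (DMEM, 10% FBS) cells, under 10 passages, 37 °C, 5% CO₂; 4–5 × 10³ cells/well seeded, 24 h, then compound at various concentrations for 72 h. CellTiter-Blue added for 3 h, fluorescence ex/em 560/590 nm. Normalized to DMSO-treated cells; triplicate, mean and standard deviation.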
(The colour change of resazurin is a common sign of viable cells or microbes.)

The subject of a further assay is NCI-H929. Description: Cytotoxicity against human NCI-H929 cells assessed as reduction in cell viability incubated for 72 hrs by CellTiter-Blue assay. Format: functional. Put shortly: as §1
Assay [5] addresses Mitogen-activated protein kinase kinase kinase 7 (Mus musculus) (UniProt Q62073). The assay can be described thus: Inhibition of TAK1 in mouse MPC-11 cells assessed as reduction in TAK1 phosphorylation at Ser412 residue at 0.1 to 0.5 uM incubated for 48 hrs by Western blot analysis. Type of assay: cell-based. As to conditions: dose 0.1-0.5 µM. Put shortly:
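MPC-11 cells (0.5–1 × 10⁶/well) seeded, treated after 24 h for 48 h; DMSO control. BCA protein quantitation, 10% SDS-PAGE, PVDF; pTAK1, TAK1, β-actin antibodies overnight 4 °C, HRP secondaries 2 h 24 °C, chemiluminescence. Bands quantified relative to actin; duplicates, mean and standard deviation.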
(In western blotting, separated proteins are transferred to a membrane and probed.)

In assay [6] the target is Mast/stem cell growth factor receptor Kit (Homo sapiens) (UniProt P10721). Description: Inhibition of human wild type partial length c-Kit (545 to 952 residues) expressed in mammalian expression system at 50 to 500 nM by KinomeScan analysis. As to conditions: dose 50-500 nM.
Chain of Mast/stem cell growth factor receptor Kit (Homo sapiens) (P10721 whole entry, the tested form may be a part): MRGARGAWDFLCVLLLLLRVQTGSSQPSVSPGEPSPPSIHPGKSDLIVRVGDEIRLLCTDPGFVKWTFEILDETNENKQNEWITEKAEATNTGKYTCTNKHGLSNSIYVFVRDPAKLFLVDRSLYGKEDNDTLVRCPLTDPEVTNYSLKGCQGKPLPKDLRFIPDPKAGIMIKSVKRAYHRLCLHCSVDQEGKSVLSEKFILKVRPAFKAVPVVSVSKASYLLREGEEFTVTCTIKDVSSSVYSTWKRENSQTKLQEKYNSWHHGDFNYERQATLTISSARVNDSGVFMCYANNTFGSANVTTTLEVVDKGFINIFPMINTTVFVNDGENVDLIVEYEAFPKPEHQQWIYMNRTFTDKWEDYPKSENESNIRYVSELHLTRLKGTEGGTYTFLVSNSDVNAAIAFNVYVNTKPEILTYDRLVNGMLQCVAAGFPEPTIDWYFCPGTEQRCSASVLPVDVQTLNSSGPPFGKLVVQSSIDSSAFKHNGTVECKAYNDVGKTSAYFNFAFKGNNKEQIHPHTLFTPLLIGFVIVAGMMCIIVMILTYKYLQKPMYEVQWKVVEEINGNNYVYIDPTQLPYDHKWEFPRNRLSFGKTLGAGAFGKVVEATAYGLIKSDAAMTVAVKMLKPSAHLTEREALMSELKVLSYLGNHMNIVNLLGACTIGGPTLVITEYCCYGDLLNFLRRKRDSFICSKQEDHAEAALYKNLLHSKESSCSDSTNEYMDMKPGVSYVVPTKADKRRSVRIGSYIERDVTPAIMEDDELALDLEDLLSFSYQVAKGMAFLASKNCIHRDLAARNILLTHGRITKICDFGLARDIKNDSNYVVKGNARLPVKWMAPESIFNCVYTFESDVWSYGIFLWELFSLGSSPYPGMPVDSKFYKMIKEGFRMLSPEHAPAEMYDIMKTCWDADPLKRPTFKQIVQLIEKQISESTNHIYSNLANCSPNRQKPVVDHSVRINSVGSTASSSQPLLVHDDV
Assay [7] has as its target Tyrosine-protein kinase ZAP-70 (Homo sapiens) (UniProt P43403). Description: Inhibition of human wild type partial length ZAP70 (20 to 299 residues) expressed in mammalian expression system at 50 to 500 nM by KinomeScan analysis. Particulars: dose 50-500 nM.
In assay [8] the target is Tyrosine-protein kinase JAK2 (Homo sapiens) (UniProt O60674). Description: Inhibition of human wild type partial length JAK2 (829 to 1132 residues) expressed in mammalian expression system at 50 to 500 nM by KinomeScan analysis. As to conditions: dose 50-500 nM.
Chain of Tyrosine-protein kinase JAK2 (Homo sapiens) (O60674 whole entry, the tested form may be a part): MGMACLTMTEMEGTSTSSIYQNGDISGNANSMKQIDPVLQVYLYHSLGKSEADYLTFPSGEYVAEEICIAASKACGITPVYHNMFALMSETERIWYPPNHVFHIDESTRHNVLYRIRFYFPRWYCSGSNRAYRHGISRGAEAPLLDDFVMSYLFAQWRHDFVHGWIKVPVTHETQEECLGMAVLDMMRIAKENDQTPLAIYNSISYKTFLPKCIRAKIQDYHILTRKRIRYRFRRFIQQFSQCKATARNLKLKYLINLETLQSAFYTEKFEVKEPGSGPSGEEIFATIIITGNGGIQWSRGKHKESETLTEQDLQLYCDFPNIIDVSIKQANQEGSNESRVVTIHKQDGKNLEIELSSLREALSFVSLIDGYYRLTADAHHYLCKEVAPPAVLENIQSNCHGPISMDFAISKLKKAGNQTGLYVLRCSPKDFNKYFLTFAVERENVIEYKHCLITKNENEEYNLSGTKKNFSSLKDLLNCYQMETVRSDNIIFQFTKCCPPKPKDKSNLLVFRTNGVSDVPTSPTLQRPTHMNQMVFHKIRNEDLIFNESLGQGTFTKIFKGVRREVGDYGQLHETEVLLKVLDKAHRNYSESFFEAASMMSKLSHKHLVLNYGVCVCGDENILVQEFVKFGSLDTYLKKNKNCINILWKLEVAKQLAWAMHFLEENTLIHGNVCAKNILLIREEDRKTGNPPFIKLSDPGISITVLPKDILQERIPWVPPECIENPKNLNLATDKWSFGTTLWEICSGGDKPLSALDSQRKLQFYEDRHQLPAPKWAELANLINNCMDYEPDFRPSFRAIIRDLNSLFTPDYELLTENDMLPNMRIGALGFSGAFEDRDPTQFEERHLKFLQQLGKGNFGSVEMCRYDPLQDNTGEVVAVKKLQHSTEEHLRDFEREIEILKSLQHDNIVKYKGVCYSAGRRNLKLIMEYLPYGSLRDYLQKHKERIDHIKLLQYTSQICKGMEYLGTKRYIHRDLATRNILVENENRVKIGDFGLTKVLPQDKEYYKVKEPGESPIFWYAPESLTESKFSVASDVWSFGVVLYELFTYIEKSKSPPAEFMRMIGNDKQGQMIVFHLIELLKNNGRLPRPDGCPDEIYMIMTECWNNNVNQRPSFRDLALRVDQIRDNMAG
Assay [9] has as its target Proto-oncogene tyrosine-protein kinase receptor Ret (Homo sapiens) (UniProt P07949). Description: Inhibition of human RET at 50 to 500 nM by KinomeScan analysis. As to conditions: dose 50-500 nM.
In assay [10] the target is Vascular endothelial growth factor receptor 2 (Homo sapiens) (UniProt P35968). Description: Inhibition of human wild type partial length VEGFR2 (787 to 1253 residues) expressed in mammalian expression system at 50 to 500 nM by KinomeScan analysis. As to conditions: dose 50-500 nM.
Chain of Vascular endothelial growth factor receptor 2 (Homo sapiens) (P35968 whole entry, the tested form may be a part): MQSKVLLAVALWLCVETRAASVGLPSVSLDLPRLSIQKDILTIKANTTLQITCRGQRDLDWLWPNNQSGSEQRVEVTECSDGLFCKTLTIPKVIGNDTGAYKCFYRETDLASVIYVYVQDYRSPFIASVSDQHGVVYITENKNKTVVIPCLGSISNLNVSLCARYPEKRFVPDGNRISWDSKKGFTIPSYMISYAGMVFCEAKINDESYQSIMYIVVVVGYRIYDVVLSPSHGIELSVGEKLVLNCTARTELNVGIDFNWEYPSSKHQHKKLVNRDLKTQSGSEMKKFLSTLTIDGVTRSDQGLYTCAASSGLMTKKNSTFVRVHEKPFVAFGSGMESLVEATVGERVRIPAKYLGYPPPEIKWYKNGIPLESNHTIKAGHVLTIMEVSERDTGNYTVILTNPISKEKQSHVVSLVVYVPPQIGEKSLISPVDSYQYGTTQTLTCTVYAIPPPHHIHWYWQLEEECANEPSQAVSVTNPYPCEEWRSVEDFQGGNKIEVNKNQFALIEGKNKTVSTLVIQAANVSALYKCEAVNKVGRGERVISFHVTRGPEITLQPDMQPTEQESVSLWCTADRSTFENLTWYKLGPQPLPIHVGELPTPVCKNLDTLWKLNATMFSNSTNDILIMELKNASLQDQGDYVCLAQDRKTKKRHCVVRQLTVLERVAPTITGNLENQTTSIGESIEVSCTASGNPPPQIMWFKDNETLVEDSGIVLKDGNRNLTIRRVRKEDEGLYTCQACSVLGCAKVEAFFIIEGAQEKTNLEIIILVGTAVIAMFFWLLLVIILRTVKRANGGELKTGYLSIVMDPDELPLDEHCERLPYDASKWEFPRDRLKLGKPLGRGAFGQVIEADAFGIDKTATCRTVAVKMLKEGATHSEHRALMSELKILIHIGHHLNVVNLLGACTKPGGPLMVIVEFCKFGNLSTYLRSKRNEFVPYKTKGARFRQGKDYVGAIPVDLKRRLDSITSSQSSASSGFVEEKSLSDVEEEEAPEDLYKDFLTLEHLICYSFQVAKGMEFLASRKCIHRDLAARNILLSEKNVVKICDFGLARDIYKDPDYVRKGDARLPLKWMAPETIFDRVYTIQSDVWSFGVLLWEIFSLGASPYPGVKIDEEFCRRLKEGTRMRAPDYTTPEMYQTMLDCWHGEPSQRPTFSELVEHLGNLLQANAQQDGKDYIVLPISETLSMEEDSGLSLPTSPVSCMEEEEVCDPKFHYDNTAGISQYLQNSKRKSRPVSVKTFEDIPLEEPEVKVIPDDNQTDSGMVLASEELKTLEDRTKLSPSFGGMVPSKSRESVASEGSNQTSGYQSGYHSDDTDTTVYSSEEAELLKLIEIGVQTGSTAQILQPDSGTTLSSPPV
In assay [11] the target is Platelet-derived growth factor receptor alpha (Homo sapiens) (UniProt P16234). Description: Inhibition of human wild type partial length PDGFRA (575 to 1002 residues) expressed in mammalian expression system at 50 to 500 nM by KinomeScan analysis. Particulars: dose 50-500 nM.
Chain of Platelet-derived growth factor receptor alpha (Homo sapiens) (P16234 whole entry, the tested form may be a part): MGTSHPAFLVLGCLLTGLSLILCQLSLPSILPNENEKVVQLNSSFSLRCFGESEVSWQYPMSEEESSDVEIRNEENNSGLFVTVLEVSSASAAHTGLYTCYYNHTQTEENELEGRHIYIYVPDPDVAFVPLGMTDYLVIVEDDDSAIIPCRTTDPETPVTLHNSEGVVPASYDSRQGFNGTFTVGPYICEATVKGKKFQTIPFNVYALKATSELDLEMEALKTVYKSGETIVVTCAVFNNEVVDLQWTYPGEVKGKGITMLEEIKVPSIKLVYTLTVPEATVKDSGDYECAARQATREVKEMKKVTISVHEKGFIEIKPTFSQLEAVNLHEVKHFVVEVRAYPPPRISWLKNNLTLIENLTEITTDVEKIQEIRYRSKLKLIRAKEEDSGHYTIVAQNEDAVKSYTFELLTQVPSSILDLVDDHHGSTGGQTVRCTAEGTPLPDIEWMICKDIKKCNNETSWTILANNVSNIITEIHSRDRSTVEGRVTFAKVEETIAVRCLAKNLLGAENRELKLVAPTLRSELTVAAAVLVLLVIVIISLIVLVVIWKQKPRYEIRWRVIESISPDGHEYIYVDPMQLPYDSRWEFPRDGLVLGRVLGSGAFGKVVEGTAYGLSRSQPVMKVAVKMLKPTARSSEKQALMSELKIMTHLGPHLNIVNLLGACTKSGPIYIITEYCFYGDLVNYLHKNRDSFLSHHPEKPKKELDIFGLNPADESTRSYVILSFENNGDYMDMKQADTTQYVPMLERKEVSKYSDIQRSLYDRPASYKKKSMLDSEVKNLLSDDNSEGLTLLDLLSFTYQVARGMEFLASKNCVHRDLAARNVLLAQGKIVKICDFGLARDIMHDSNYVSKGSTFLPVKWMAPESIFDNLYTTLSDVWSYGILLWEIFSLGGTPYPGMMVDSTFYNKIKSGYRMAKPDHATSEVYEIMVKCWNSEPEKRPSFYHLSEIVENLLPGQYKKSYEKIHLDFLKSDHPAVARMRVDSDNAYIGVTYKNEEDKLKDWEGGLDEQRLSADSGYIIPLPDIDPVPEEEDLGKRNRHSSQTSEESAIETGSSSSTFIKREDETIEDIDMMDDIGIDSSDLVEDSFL
In assay [12] the target is Platelet-derived growth factor receptor beta (Homo sapiens) (UniProt P09619). The assay can be described thus: Inhibition of human wild type partial length PDGFRB (582 to 1009 residues) expressed in bacterial expression system at 50 to 500 nM by KinomeScan analysis. Particulars: dose 50-500 nM.
Assay [13] has as its target Fibroblast growth factor receptor 2 (Homo sapiens) (UniProt P21802). Description: Inhibition of human wild type partial length FGFR2 (457 to 769 residues) expressed in bacterial expression system at 50 to 500 nM by KinomeScan analysis. Particulars: dose 50-500 nM.
Assay [14] deals with Fibroblast growth factor receptor 3 (Homo sapiens) (UniProt P22607). The assay can be described thus: Inhibition of human wild type partial length FGFR3 (442 to 771 residues) expressed in bacterial expression system at 50 to 500 nM by KinomeScan analysis. As to conditions: dose 50-500 nM.
The target in assay [15] is Epidermal growth factor receptor (Homo sapiens) (UniProt P00533). Description: Inhibition of human wild type partial length EGFR (669 to 1011 residues) expressed in bacterial expression system at 50 to 500 nM by KinomeScan analysis. Particulars: dose 50-500 nM.
Assay [16] has as its target Serine/threonine-protein kinase B-raf (Homo sapiens) (UniProt P15056). Description: Inhibition of human wild type partial length BRAF (429 to 741 residues) expressed in mammalian expression system at 50 to 500 nM by KinomeScan analysis. Particulars: dose 50-500 nM.
Assay [17] addresses RAC-alpha serine/threonine-protein kinase (Homo sapiens) (UniProt P31749). The assay can be described thus: Inhibition of human wild type partial length AKT1 expressed in bacterial expression system at 50 to 500 nM by KinomeScan analysis. As to conditions: dose 50-500 nM.
The target in assay [18] is RAC-beta serine/threonine-protein kinase (Homo sapiens) (UniProt P31751). The assay can be described thus: Inhibition of human wild type partial length AKT2 expressed in bacterial expression system at 50 to 500 nM by KinomeScan analysis. Particulars: dose 50-500 nM.
Assay [19] addresses Aurora kinase A (Homo sapiens) (UniProt O14965). Description: Inhibition of human wild type partial length Aurora A (122 to 401 residues) expressed in mammalian expression system at 50 to 500 nM by KinomeScan analysis. Particulars: dose 50-500 nM.
For assay [20], the target named is Aurora kinase B (Homo sapiens) (UniProt Q96GD4). Description: Inhibition of human wild type partial length Aurora B (25 to 303 residues) expressed in mammalian expression system at 50 to 500 nM by KinomeScan analysis. Particulars: dose 50-500 nM.
Assay [21] deals with cAMP-dependent protein kinase catalytic subunit alpha (Homo sapiens) (UniProt P17612). Description: Inhibition of human wild type partial length PKAC-alpha (10 to 351 residues) expressed in bacterial expression system at 50 to 500 nM by KinomeScan analysis. Particulars: dose 50-500 nM.

SMILES strings stand for the structures. Activity calls are given as the source filed them. No cut-off for these calls is given here.

Chain of Aurora kinase A (Homo sapiens) (O14965 whole entry, the tested form may be a part): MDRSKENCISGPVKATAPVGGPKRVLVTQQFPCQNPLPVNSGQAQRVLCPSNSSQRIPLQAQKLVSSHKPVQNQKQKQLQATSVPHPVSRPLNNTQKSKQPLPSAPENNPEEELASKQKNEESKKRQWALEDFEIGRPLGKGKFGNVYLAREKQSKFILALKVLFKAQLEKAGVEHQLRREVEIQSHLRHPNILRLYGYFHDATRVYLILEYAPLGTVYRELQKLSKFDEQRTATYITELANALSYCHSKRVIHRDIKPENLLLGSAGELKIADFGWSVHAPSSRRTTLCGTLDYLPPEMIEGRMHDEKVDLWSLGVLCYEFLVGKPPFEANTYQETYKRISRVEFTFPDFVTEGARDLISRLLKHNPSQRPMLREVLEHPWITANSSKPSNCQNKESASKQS

For orientation: inhibition means the change of the read-out against control, counted positive when it falls. By IC50 is commonly meant the point on the concentration scale where inhibition reaches its midpoint. Broadly, the GI50 is the concentration that inhibits growth by half. Take `C[C@@H]1CN(c2ccc3ncc(-c4ccc5[nH]nc(C6CC6)c5c4)n3n2)C[C@H](C)O1`: the inhibition in assay [1] is 100%; in [2] it was more than 50%; in assay [3], more than 50%. For the same compound, the IC50 in [4] was 55 nM. Further, the results for the GI50 in the assay with MPC-11 and with NCI-H929 were 41 nM and 43 nM, respectively. The inhibition entry in assay [5], in [6], in assay [7], in assay [8], in [9] and in assay [10] was “Active” throughout. In addition, the inhibition entry in [11], in assay [12], in assay [13], in assay [14], in assay [15] and in assay [16] was “Active” throughout. The inhibition result in assay [17], in assay [18], in [19], in [20] and in [21] was “Active” in each case.

The record behind these values is ChEMBL document CHEMBL5357042, “Discovery of imidazo[1,2-b]pyridazine-containing TAK1 kinase inhibitors with excellent activities against multiple myeloma” (RSC Med Chem, 2024).
